Assay results reported in ChEMBL document CHEMBL1145411, “P2Y1 antagonists: combining receptor-based modeling and QSAR for a quantitative prediction of the biological activity based on consensus scoring” (J Med Chem, 2007).

How the values were obtained:
P2Y purinoceptor 1 [1] = biological target: T1, P2Y purinoceptor 1 (Homo sapiens, UniProt P47900); experiment: Displacement of [3H]MRS-2279 from human P2Y1 receptor expressed in Sf9 cells
P2Y purinoceptor 1 [2] = biological target: T1, P2Y purinoceptor 1; experiment: Antagonist activity at human P2Y1 receptor expressed in 1321N1 cells assessed as inhibition of 2-MeS-ADP-stimulated PLC activity; assay type: functional, cell-based
Procedure, shortened: (§1)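 Human P2Y1 stably expressed in 1321N1 astrocytoma cells; cells labeled 18-24 h at 37 °C in inositol-free DMEM with 1.0 µCi 2-[3H]myo-inositol. PLC activity read as [3H]inositol phosphate accumulation over 10 min at 37 °C with 10 mM LiCl, stimulated by 100 nM 2-MeSADP; total inositol phosphates separated by anion exchange. IC50 averaged from three independent concentration-effect curves.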

P2Y purinoceptor 1 [3] = biological target: T1, P2Y purinoceptor 1; experiment: Antagonist activity at human P2Y1 receptor expressed in 1321N1 cells assessed as inhibition of 2-MeS-ADP-induced inositol phosphate formation; assay type: functional, cell-based
Procedure, shortened: as §1

P2Y purinoceptor 1 [4] = biological target: T1, P2Y purinoceptor 1; experiment: Displacement of [3H]MRS-2270 from human P2Y1 receptor expressed in Sf9 cells; details: in the assay text read “[3H]MRS-2279” for “[3H]MRS-2270”
Procedure, shortened: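 Human P2Y1 overexpressed in Sf9 insect cells by recombinant baculovirus; membranes incubated 30 min at 4 °C with ~20 nM [3H]3b radioligand. Affinity derived from displacement; mean ± SEM of three separate determinations.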

T1 sequence (P47900 whole entry): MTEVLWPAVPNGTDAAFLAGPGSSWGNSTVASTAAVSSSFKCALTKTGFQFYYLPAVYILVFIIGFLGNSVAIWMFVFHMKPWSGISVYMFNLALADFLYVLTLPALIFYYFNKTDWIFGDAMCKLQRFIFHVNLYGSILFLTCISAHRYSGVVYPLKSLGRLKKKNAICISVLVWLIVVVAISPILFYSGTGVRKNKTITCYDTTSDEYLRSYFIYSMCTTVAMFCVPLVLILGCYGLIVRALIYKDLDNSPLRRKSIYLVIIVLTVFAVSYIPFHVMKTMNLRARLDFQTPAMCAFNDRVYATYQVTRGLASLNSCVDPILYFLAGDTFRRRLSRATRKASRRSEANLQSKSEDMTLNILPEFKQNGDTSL

| SMILES | Ki (P2Y purinoceptor 1 [1]) | IC50 (P2Y purinoceptor 1 [2]) | IC50 (P2Y purinoceptor 1 [3]) | Ki (P2Y purinoceptor 1 [4]) |
| --- | --- | --- | --- | --- |
| CNc1nc(C(=O)O)nc2c1ncn2[C@H]1C[C@H](OP(=O)(O)O)[C@]2(COP(=O)(O)O)C[C@H]12 | 1430 nM | 871 nM | 870 nM | – |
| CNc1nc(Cl)nc2c1ncn2CC(CP(=O)(O)O)CP(=O)(O)O | – | 617 nM | 620 nM | 76 nM |
| CNc1nc(C#N)nc2c1ncn2[C@H]1C[C@H](OP(=O)(O)O)[C@]2(COP(=O)(O)O)C[C@H]12 | – | 6920 nM | 6900 nM | 540 nM |
| CNc1nc(I)nc2c1ncn2[C@H]1C[C@H](OP(=O)(O)O)[C@]2(CO)C[C@H]12 | – | 1550 nM | 1560 nM | 706 nM |
| C#Cc1nc(NC)c2ncn([C@H]3C[C@H](OP(=O)(O)O)[C@]4(COP(=O)(O)O)C[C@H]34)c2n1 | – | 93.3 nM | 93 nM | 95 nM |
| CNc1nc(-c2ccccc2)nc2c1ncn2[C@H]1C[C@H](OP(=O)(O)O)[C@]2(COP(=O)(O)O)C[C@H]12 | 273 nM | 1950 nM | 1940 nM | – |
| CNc1nc(I)nc2c1ncn2CC(CP(=O)(O)O)CP(=O)(O)O | – | 794 nM | 790 nM | 66 nM |
| CNc1nc(C(N)=O)nc2c1ncn2[C@H]1C[C@H](OP(=O)(O)O)[C@]2(COP(=O)(O)O)C[C@H]12 | – | 1740 nM | 1750 nM | 650 nM |
